Holding throughout (assay type): ADME, organism-based
In data set [1] the test system is Lung. The data set can be described thus: Biodistribution in C57Bl/6JRccHsd mouse lung at 2.86 +/- 1.26 MBq, iv measured at 80 mins by SPECT analysis. The note with it: in vivo. A digest of the protocol:
(§1)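 Organs excised at 5, 20, 40, 80 or 160 min and radioactivity gamma-counted as %ID/g (brain also as %ID). Blocking groups received KYP-2047 (50 µmol/kg, 10 mL/kg, 1% DMSO in 0.9% NaCl) i.p. 10 min before tracer. Mean ± SD, n = 2–4 per time point. Blocking compared by two-tailed Student's t test.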

The subject of data set [2] is Mus musculus. The data set can be described thus: Biodistribution in gastrocnemius muscle of iv dosed C57BL/6JRccHsd mouse turpentine-induced acute localized inflammation model after 20 mins to 24 hrs by SPEC-CT analysis (reference value: 2.0 +/- 0.6 %ID/g). The note with it: in vivo.
Data set [3] concerns Mus musculus. Nature of the data set: Drug metabolism in C57Bl/6JRccHsd mouse plasma assessed as retention time of radioactive metabolite at 3.6 MBq, iv measured at 20 mins by HPLC analysis. A digest of the protocol: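 Male mice received 3.6 MBq tracer via tail vein. Cardiac blood was taken on heparin and centrifuged. Plasma was deproteinized with acetonitrile (1.5× plasma volume) and the supernatant run on reverse-phase C18 gradient HPLC. Fractions of 0.65 min were gamma-counted. Metabolite retention time was read from the 20 min sample.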

In data set [4] the test system is Liver. The data set can be described thus: Biodistribution in C57Bl/6JRccHsd mouse liver at 2.86 +/- 1.26 MBq, iv measured at 80 mins post dose pretreated with 50 umol/kg, ip prolyl oligopeptidase inhibitor KYP-2047 10 mins before compound dosing by SPECT analysis. The note with it: in vivo. A digest of the protocol:
as §1

A short description of data set [5]: Drug uptake in iv dosed C57Bl/6JRccHsd mouse blood cells measured at 20 mins post dose pretreated with 50 umol/kg, ip prolyl oligopeptidase inhibitor KYP-2047 10 mins before compound dosing by SPECT analysis. The settings on record: in vivo. A digest of the protocol: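 Mice got tracer i.v., some after i.p. KYP-2047 (50 µmol/kg) 10 min before. Cardiac blood was collected at 20, 40, 80 or 160 min and spun 5 min at 2000 g into cells and plasma. Plasma was precipitated with acetonitrile and pellet and supernatant were gamma-counted. Activity in cells, protein-bound and free plasma is given as % of total blood activity, n = 3.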

The test system of data set [6] is Heart. Nature of the data set: Biodistribution in C57Bl/6JRccHsd mouse heart at 2.86 +/- 1.26 MBq, iv measured at 80 mins post dose pretreated with 50 umol/kg, ip prolyl oligopeptidase inhibitor KYP-2047 10 mins before compound dosing by SPECT analysis. The note with it: in vivo. A digest of the protocol:
as §1

SMILES strings stand for the structures.

Consider `N#C[C@@H]1CCCN1C(=O)[C@@H]1CCCN1C(=O)CCCc1ccc([123I])cc1`, for which the Drug uptake came out at 14.67 % ID/g in data set [1]; 0.8 % ID/g in data set [2]; 5.05 % ID/g in data set [4]; 53% in data set [5]; 1.34 % ID/g in data set [6]. In addition, the Retention_time in data set [3] is reported as 4 min.

The record behind these values is ChEMBL document CHEMBL3232996, “Synthesis and biological evaluation of novel (123)I-labeled 4-(4-iodophenyl)butanoyl-L-prolyl-(2S)-pyrrolidines for imaging prolyl oligopeptidase in vivo” (Eur J Med Chem, 2014).
